Where a SMILES comes first, the peptide text is derived from it. Side-chain parts run from the residue outwards. The star is where a group is joined. Oxymorphamine(6α) = CN1CC[C@]23c4c5ccc(O)c4O[C@H]2[C@@H](N*)CC[C@@]3(O)[C@H]1C5
Columns and labels:
[1] = target: T1, Mu-type opioid receptor (Cavia porcellus, UniProt P97266); test: Binding affinity of Opioid receptor mu 1 by the displacement of mu-selective [3H]DAGO from brain membrane preparations.
Method in brief: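 Competitive displacement of the μ-selective radioligand [3H]DAGO from brain membrane preparations ([…]). Affinity taken from ligand displacement.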

[2] = species on record: Cavia porcellus; test: Ke value for naloxone versus compound in the guinea pig ileum (GPI) in order to distinguish between mu- and delta-mediated effects; format: functional
Method in brief: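 Electrically stimulated guinea pig ileum. Naloxone antagonism measured against each agonist and expressed as a Ke, used to tell μ- from δ- or κ-mediated effects.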

[3] = system: Mus musculus; test: Analgesic potency (antinociceptive activity) (administered icv) at peak time of 20 min in male Swiss-Webster mice; format: functional
Method in brief: (§1)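 Intracerebroventricular dosing in male Swiss-Webster mice. Antinociception scored by the acetic acid writhing test at the peak time of analgesia, 10 or 20 min after injection depending on compound.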

[4] = species on record: Mus musculus; test: Opioid agonist potencies was determined by mouse vas deferens (MVD); format: functional
[5] = species on record: Cavia porcellus; test: Opioid agonist potencies was determined by electrically stimulated guinea pig ileum (GPI); format: functional
[6] = system: Mus musculus; test: Analgesic potency (antinociceptive activity) (administered icv) at peak time of 10 min in male Swiss-Webster mice; format: functional; method in brief: as §1
[7] = target: T1, Mu-type opioid receptor; test: Binding affinity of Opioid receptor mu 1 mu 1 by the displacement of mu-selective [3H]DAGO from brain membrane preparations.

T1 sequence (P97266 whole entry): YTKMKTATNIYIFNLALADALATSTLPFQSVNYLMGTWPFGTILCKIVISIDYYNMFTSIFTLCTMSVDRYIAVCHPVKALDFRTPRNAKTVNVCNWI

CC(=O)N[C@H]1CC[C@@]2(O)[C@H]3Cc4ccc(O)c5c4[C@@]2(CCN3C)[C@H]1O5
Ki [1]: 1.81 nM
Ke [2]: 0.88 nM
ED50 [3]: 5.4 nM
IC50 [4]: 166 nM
IC50 [5]: 136 nM

CC(=O)NCC(=O)NCC(=O)N[C@H]1CC[C@@]2(O)[C@H]3Cc4ccc(O)c5c4[C@@]2(CCN3C)[C@H]1O5
Ki [1]: 5.48 nM
Ke [2]: 1.55 nM
ED50 [3]: 3.1 nM
IC50 [4]: 78 nM
IC50 [5]: 82.3 nM

CC(C)C[C@H](NC(=O)[C@H](Cc1ccccc1)NC(=O)CNC(=O)[C@H](CCC(=O)N[C@H]1CC[C@@]2(O)[C@H]3Cc4ccc(O)c5c4[C@@]2(CCN3C)[C@H]1O5)NC(=O)[C@@H](N)Cc1ccc(O)cc1)C(=O)O (H-YE(Oxymorphamine(6α))GFL-OH)
Ki [1]: 19.1 nM
Ke [2]: 1.02 nM
ED50 [3]: 0.7 nM
IC50 [4]: 26.9 nM
IC50 [5]: 7.5 nM

CC(C)C[C@H](NC(=O)[C@H](Cc1ccccc1)NC(=O)CNC(=O)[C@H](CCC(=O)NCC(=O)NCC(N)=O)NC(=O)[C@@H](N)Cc1ccc(O)cc1)C(=O)O (H-YE([Gly-Gly-NH2])GFL-OH)
ED50 [6]: 60 nM
Ki [1]: 52.9 nM
Ke [2]: 2.32 nM
IC50 [4]: 61.8 nM
IC50 [5]: 597 nM

CC(C)C[C@H](NC(=O)[C@H](Cc1ccccc1)NC(=O)CNC(=O)[C@H](CCC(=O)NCC(=O)NCC(=O)N[C@H]1CC[C@@]2(O)[C@H]3Cc4ccc(O)c5c4[C@@]2(CCN3C)[C@H]1O5)NC(=O)[C@@H](N)Cc1ccc(O)cc1)C(=O)O (H-YE([Gly-Gly-Oxymorphamine(6α)])GFL-OH)
Ki [1]: 11.1 nM
Ke [2]: 1.32 nM
ED50 [3]: 5 nM
IC50 [4]: 47.7 nM
IC50 [5]: 57.2 nM

CC(C)C[C@H](NC(=O)[C@H](Cc1ccccc1)NC(=O)CNC(=O)CNC(=O)[C@@H](N)Cc1ccc(O)cc1)C(=O)O [ENKEPHALIN]
Ke [2]: 1.53 nM

CN1CC[C@]23c4c5ccc(O)c4O[C@H]2C(=O)CC[C@@]3(O)[C@H]1C5 [OXYMORPHONE]
ED50 [6]: 24 nM

H-YQGFL-OH
ED50 [6]: 84 nM
Ke [2]: 1.63 nM
IC50 [4]: 123 nM
IC50 [5]: 210 nM
Ki [7]: 21.7 nM

Source: ChEMBL document CHEMBL1123636 (J Med Chem, 1987)
